# Shown are actives, neighbours in structure and some others; about 2% of the full set was active somewhere.
# HIF activator – HIF pathway transcriptional activation. activation, % at 7.5 µM (by protocol). U2OS HRE-luciferase reporter, luminescence; normalized: DMSO 0%, desferrioxamine 100%. 300,000 compounds, 0.32% hits;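 active = mean activation of at least 10% of the iron chelator positive control signal, with at least half of replicates also reaching 10%; inconclusive = mean and replicate majority disagree about reaching 10%; inactive = mean and most replicates under 10%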
# NR2E3 ag-1 – agonists of human nuclear receptor NR2E3; Q9Y5X4; GST-NR2E3/biotin-RetCOR TR-FRET, 1536-well; inhibition of corepressor binding, % at 4.78 µM; 320,000 compounds, 0.12% hits;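 active = percent inhibition above the cutoff of mean plus 3 SD of all tested compounds, set per screening campaign, cut at about 20% in these data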;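 note: 0% = DMSO wells and 100% = biotin wells as full block of FRET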
# Target sequence (Q9Y5X4 whole entry, looked up): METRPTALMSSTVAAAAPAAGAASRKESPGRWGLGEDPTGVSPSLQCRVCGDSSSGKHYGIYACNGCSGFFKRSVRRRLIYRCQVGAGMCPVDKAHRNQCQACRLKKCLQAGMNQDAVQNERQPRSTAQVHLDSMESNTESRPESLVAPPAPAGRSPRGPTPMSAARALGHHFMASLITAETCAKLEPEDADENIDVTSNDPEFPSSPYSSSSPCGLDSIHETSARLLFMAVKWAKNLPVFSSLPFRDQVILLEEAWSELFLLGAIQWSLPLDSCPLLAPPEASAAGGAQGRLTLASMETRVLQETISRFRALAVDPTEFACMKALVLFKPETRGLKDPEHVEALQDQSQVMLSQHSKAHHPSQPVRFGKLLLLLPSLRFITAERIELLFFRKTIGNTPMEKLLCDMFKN
#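 Assay system: NR2E3–RetCOR corepressor complex. Quantity: 1.35 nM GST-NR2E3. Buffer or medium: pH 7.5 Tris-based buffer. Reagent: biotinylated RetCOR corepressor at 7 nM final. Schedule: 5 h at 4 °C. Detection: TR-FRET, emission read at 617 and 671 nm. Replicates: one well per compound, singlicate testing.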
# NR2E3 ag-2 – activates human NR2E3 receptor; Q9Y5X4; CHO-S Gal4-NCOR/VP16-NR2E3 two-hybrid, luciferase; inhibition of corepressor binding, % at 3.98 µM; 360,000 compounds, 0.35% hits; AID 602229;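 active = inhibition above the mean of all tested compounds plus 3 SD, cut at about 70% in these data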;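 note: 0% = DMSO with NR2E3 transfected cells and 100% = cells lacking NR2E3 construct; higher means lower luciferase signal from less NR2E3 corepressor binding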
# TROY NFkB inh – TROY signaling inhibition; Q293 LMP1-TROYcd NF-kB luciferase reporter, 4 h; 360,000 compounds, 0.98% hits; inhibition, % at 10 µM;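 active = compounds whose plate-normalised and pattern-corrected inhibition of the luciferase reporter signal at the single screening dose is 50% or more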
# LMP1 NFkB inh – reduces LMP1-driven NF-kappaB luciferase signal | LMP1-induced NF-kappaB luciferase reporter cells, luminescence | inhibition, % at 12.5 µM | 350,000 compounds, 0.69% hits | AID 504558; in the data active = inhibition above about 41%; inconclusive = no clear call, values can overlap the other calls;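 note: 0% = neutral control wells and 100% = reference inhibitor control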
# * = called active by the depositor; ? = inconclusive; · = no result shown.
SMILES,HIF activator,NR2E3 ag-1,NR2E3 ag-2,TROY NFkB inh,LMP1 NFkB inh
COc1cc(NC(=O)c2ccccc2)c(OC)cc1NC(=O)CSc1[nH]c(=O)cc(C)c1C#N,1,5,-21,8,4
N#CC1=C(N)C(C#N)(C#N)C(c2cccnc2)C2CC(c3ccccc3)CC=C12 (stereo not drawn),5,3,-64,10,55*
COC(=O)N(C)C[C@H]1OCc2cn(nn2)CCCC(=O)N([C@@H](C)CO)C[C@@H]1C,·,·,-15,-3,·
CC(=O)c1c(C)[nH]c(C(=O)Nc2ccc(C)cn2)c1C,-25,-2,-92,67*,58*
O=C(NCc1ccco1)c1cc(-c2cccs2)on1,21*,-1,-75,-69,25
Cc1c(C)n(CC(O)CN2CCCCC2)c2ccccc12 (stereo not drawn),-18,2,13,-18,1
COc1cccc(C(=O)N2CCN(c3ccccn3)CC2)c1,-5,2,-30,5,49*
CCOC(=O)c1ccc(NS(=O)(=O)c2c(C)[nH]c(C)c2C(=O)N2CCCCC2)cc1,0,0,-2,12,-2
O=C(c1nnsc1S(=O)c1ccc(Cl)cc1)N1CCOCC1 (stereo not drawn),-2,·,-9,51*,23
c1ccn2cc(-c3ccc4c(c3)OCCO4)nc2c1,-5,4,-107,21,57*
Cc1cc(Sc2ccc([N+](=O)[O-])cn2)ccc1Br,0,-3,0,-20,11
O=C(C[C@@H]1NS(=O)(=O)OC2CCCCC21)c1ccccc1 (stereo partly drawn),1,4,3,-4,-5
COC(=O)C1=COC(OC2OC(CO)C(O)C(O)C2O)C2C(C)CC(=O)C12 (stereo not drawn),·,·,-4,1,·
ONC=Nc1cccc2nonc12,12*,-7,-27,12,-2
CC1(C)CC[C@]2(C(=O)O[C@@H]3O[C@H](CO)[C@@H](O)[C@H](O)[C@H]3O)CC[C@]3(C)C(=CCC4[C@@]5(C)CC[C@H](O[C@@H]6O[C@H](C(=O)O)[C@@H](O[C@H]7OC[C@@H](O)[C@@H](O)[C@@H]7O)[C@H](O)[C@H]6O)C(C)(C)C5CC[C@]43C)[C@@H]2C1 (stereo partly drawn),·,·,-13,-11,0
C/C(=N\NC(=S)Nc1cccc(C)c1)c1cccc(N)c1,2,0,-39,-42,-7
O=C(OCC(=O)N1CCCC1=O)c1nc(Cl)c(Cl)c(Cl)c1Cl,2,-8,-3,56*,-32
O=S1(=O)N=C(Oc2cccc3ccccc23)c2ccccc21,-2,3,-13,58*,8
O=C(O)CNC(=O)/C(=C\c1cccc([N+](=O)[O-])c1)NC(=O)c1ccco1,0,1,-28,-2,-3
CCCCCCc1cc2cc(S(=O)(=O)c3ccc(C)cc3)c(=O)oc2cc1O,·,0,-3,51*,3
O=C(O)c1ccc(NC2=C(Cl)C(=O)c3ccccc3C2=O)cc1,2,-4,3,42,-1
COc1ccc(NS(=O)(=O)c2cc(NC(=O)Cc3cccs3)ccc2C)cc1,1,-3,-12,82*,-5
O=C(Cc1ccc(NS(=O)(=O)c2ccc(F)cc2)cc1)NCc1cccnc1,0,2,-24,6,6
N#Cc1ccc(S(=O)(=O)NCC(=O)OCC(=O)N2CCCC2=O)cc1,0,0,-35,-1,0
Cc1cccc(NC(=O)COc2cccc3c2CCN(C)C3=O)c1C,9.8*,5,-20,0,-7
SMILES,HIF activator,NR2E3 ag-1,NR2E3 ag-2,TROY NFkB inh,LMP1 NFkB inh
CCOc1ccc2nc(Cl)c(C3CC(c4ccco4)=NN3S(C)(=O)=O)cc2c1 (stereo not drawn),0,-1,-21,57*,-4
COc1ccc(S(=O)(=O)Nc2ccc(N3CCOCC3)cc2)cc1,0,-1,12,2,-10
COc1cc(/C=N/Nc2ccc(S(N)(=O)=O)cc2[N+](=O)[O-])cc(OC)c1O,0,-5,14,59*,-6
CC(C)(C)c1ccc(C(=O)n2cnc3ccccc32)cc1,-4,-1,24,64*,2
Clc1ccc2nc(-c3ccc4c(c3)OCO4)cn2c1,-5,2,-116,0,60*
N#Cc1c([N+](=O)[O-])cc([N+](=O)[O-])cc1S(=O)(=O)Cc1ccccc1,·,8,10,52*,28
COC(=O)c1ccc2nc(-c3cccc(N)c3)cn2c1,-1,0,-55,53*,61*
O=C(OCn1ncc(Cl)c(Cl)c1=O)c1ccc(C(F)(F)F)cc1,0,·,22,25,-32
Cc1csc(=O)n1CCC(=O)OCC(=O)c1c(N)n(CC(C)C)c(=O)n(C)c1=O,0,2,8,8,17
N/C(=N\OC(=O)c1ccccc1Cl)c1ccc(Cl)cc1,1,-1,-72,16,-61
CCOC(=O)c1c(C)[nH]c(C(=O)N/N=C/c2cc([N+](=O)[O-])ccc2O)c1C,-1,7,-2,77*,17
COc1ccccc1-c1cc(C(F)(F)F)nc(S(=O)(=O)CCCC(=O)NC(C)C)n1,24*,1,-6,-5,-4
Cc1ccc2c(c1)N(C(=O)CCC(=O)NCCCN1CCN(C)CC1)CC(C)O2 (stereo not drawn),0,0,-8,3,4
Nc1[nH]c(C(=O)c2ccccc2)c(-c2ccncc2)c1C(=O)NC1CC1,·,·,-20,-17,·
COc1ccc(OC)c2sc(NNC(=O)COc3ccccc3)nc12,-1,0,-4,10,-6
CC(C)C(=O)NC(c1cccs1)c1cc([N+](=O)[O-])c2cccnc2c1O (stereo not drawn),3,-2,6,1,3
FC(F)Sc1ccc(NC(=S)NCc2ccccc2)cc1,1,1,-7,37,-3
NNC(=O)CCN1CCCCC1,0,2,-7,70*,1
CCOC(=O)c1sc(NC(=O)CSc2n[nH]c(-c3ccccc3)n2)c(C#N)c1C,1,5,-20,65*,-3
CCOC(=O)CSc1nc2cc3c(cc2cc1C#N)OCO3,·,-1,-136,-60,-16
